Results taken from paper PMC2848690 (Journal of medicinal chemistry, 2010).

Assays:
MCF-7 cells [1] = experiment: Zinc chloride rescue of growth inhibition, MTT assay in MCF-7; assay type: cell-based, human; details: for Growth inhibitory activity in presence of zinc chloride: compound at its IC50, ZnCl2 600 nM to 75 μM, 5 days, MCF-7
[2] = cited from earlier work
[3] = target: recombinant wild type human BCA2 (Homo sapiens, UniProt Q9Y4L5); experiment: Recombinant BCA2 autoubiquitination assay; assay type: biochemical; details: 50 μM compound, 30 min preincubation
recombinant wild type human BCA2, sequence (Q9Y4L5 whole entry): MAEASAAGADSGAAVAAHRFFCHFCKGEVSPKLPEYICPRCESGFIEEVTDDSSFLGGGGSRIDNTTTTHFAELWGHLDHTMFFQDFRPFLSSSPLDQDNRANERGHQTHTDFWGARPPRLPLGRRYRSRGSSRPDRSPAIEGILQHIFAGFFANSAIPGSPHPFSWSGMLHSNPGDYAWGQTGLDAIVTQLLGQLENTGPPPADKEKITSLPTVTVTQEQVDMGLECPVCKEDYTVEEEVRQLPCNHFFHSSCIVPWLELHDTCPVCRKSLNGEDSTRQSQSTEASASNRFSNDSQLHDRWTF
Method in brief: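 Test compound stocks (10 mM in DMSO) were diluted in reaction buffer and preincubated with 10 ng recombinant His-BCA2 (final 5 or 50 μM) for 30 min at room temperature. ATP (20 mM stock), ubiquitin (1 μg), rabbit E1 (20 ng) and human UbcH5b (20 ng) were added in Tris-HCl pH 8.0/DTT/MgCl2 buffer. Reactions ran 1 h at 30 °C, then SDS-PAGE and anti-ubiquitin immunoblot.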

MCF-7 cells [4] = experiment: MTT proliferation assay, MCF-7; assay type: cell-based, human; details: for Mean IC50 ±SD in MCF-7: MTT assay, 72 hour drug exposure (footnote a), BCA2 +ve, ER +ve, three independent experiments; for IC100 (100% growth inhibitory concentration) in MCF-7: delineated from MTT growth curves
Method in brief: (§1)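 Exponentially growing cells were kept in RPMI 1640 with 10% heat-inactivated FBS at 37 °C and 5% CO2. They were dosed with test compound from 0.00001 to 10 μM and read by MTT. Each compound was tested in triplicate. Active compounds had three independent experiments, reported as mean ± SD. IC50 and IC100 were read from growth curves.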

T47D cells = experiment: MTT proliferation assay, T47D; assay type: cell-based, human; details: 72 hour drug exposure (footnote a), BCA2 +ve, ER +ve
Method in brief: as §1

BCA2 = BCA2 (Homo sapiens, UniProt Q9Y4L5); experiment: Endogenous BCA2 protein stability in MCF-7 cells; assay type: cell-based; details: 16 hrs exposure at IC100 concentration, compound alone
BCA2, sequence (Q9Y4L5 whole entry): as above
Method in brief: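 MCF-7 cells (1×10^6) were seeded and grown overnight, then exposed for 16 h to test compound alone, or with cycloheximide (100 μM) and/or a proteasome inhibitor (10 μM). DMSO vehicle controls ran for 16 h. Whole-cell lysates were immunoblotted with in-house anti-BCA2 antibodies, using beta-actin as the loading control.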

[5] = system: BCA2 low/− cells (MDA-MB-231 or MCF10A); experiment: MTT assay, BCA2 low/negative cells as a group; assay type: cell-based, human; details: active if IC50 <10 μM
Method in brief: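 MDA-MB-231 (BCA2 low/−, ER −) was grown in RPMI 1640 with 10% heat-inactivated FBS, and normal MCF10A mammary epithelial cells in MEGM, both at 37 °C and 5% CO2. Exponentially growing cells received test compound at 0.00001–10 μM for 72 h, followed by MTT read-out. IC50 values came from growth curves, with triplicate wells and three independent experiments (mean ± SD).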

[6] = system: BCA2+ cells (MCF-7, T47D, MDA-MB-231/ER); experiment: MTT assay, BCA2-positive breast cancer cell lines as a group; assay type: cell-based, human; details: active if IC50 <10 μM
Method in brief: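 MCF-7, T47D and MDA-MB-231/ER (a stable ERα-transfected, G418-selected clone of MDA-MB-231 kept in 1mg/mL G418) were grown in RPMI 1640 with 10% heat-inactivated FBS at 37 °C and 5% CO2. Exponentially growing cells were exposed to test compound at 0.00001–10 μM for 72 h, and growth was read by MTT. IC50 values came from growth curves, with triplicate wells and three independent experiments (mean ± SD).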

ALDH1 = target: T1, ALDH1 (Homo sapiens, UniProt P00352); experiment: ALDH1 inhibition in K562 cells; assay type: cell-based; details: for ALDH-inhibitory activity (in words): K562 cells, 15 μM
T1 sequence (P00352 2-501 limits assumed): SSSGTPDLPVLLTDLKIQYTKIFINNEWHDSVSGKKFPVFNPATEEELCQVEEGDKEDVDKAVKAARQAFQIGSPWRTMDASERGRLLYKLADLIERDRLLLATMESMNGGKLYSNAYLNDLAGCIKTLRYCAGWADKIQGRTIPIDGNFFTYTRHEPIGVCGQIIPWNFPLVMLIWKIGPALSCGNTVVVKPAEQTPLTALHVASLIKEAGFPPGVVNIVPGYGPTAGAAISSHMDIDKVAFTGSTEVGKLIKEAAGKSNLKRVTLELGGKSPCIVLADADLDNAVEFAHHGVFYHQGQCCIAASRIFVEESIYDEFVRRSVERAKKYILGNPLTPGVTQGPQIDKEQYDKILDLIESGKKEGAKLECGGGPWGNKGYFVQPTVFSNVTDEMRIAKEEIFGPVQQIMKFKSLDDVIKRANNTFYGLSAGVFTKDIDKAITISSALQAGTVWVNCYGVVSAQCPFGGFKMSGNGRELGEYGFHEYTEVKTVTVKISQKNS

MDA-MB-231 cells = experiment: MTT proliferation assay, MDA-MB-231; assay type: cell-based; details: Homo sapiens, MDA-MB-231, 72 h, read-out: Mean IC50 ±SD in MDA-MB-231
Method in brief: as §1

| Compound | Growth inhibitory activity in presence of zinc chloride (MCF-7 cells [1]) | Oral bioavailability [2] | Inhibition of autoubiquitination of recombinant BCA2 [3] | Mean IC50 ±SD in MCF-7 (MCF-7 cells [4]) | IC100 (100% growth inhibitory concentration) in MCF-7 (MCF-7 cells [4]) | Mean IC50 ±SD in T47D (T47D cells) | BCA2 protein levels in MCF-7 cells (BCA2) | Activity in BCA2 low/− cells [5] | Activity in BCA2+ cells [6] | ALDH-inhibitory activity (in words) (ALDH1) | ALDH+ K562 cells (%) (ALDH1; compound 15 μM, 45 min at 37 °C) | IC50 (MDA-MB-231 cells) | Effect on the growth of MCF-7 cells (MCF-7 cells [1]; zinc chloride alone) |
| --- | --- | --- | --- | --- | --- | --- | --- | --- | --- | --- | --- | --- | --- |
| CCN(CC)C(=S)SSC(=S)N(CC)CC [Compound 1, bis(diethylaminothiocarbonyl)-disulfide, reference compound] | completely abolished | > 80% | abolish the autoubiquitination activity |  |  |  |  |  |  |  |  |  |  |
| S=C(SSC(=S)N1CCCCC1)N1CCCCC1 [Compound 3a, Bis(piperidinylthiocarbonyl)disulfide] | completely abolished |  | abolish the autoubiquitination activity | submicromolar | 0.25 µM | submicromolar | marked reduction |  |  |  |  |  |  |
| S=C(SSC(=S)N1CCCC1)N1CCCC1 [Compound 3c, Bis(pyrrolidinylthiocarbonyl)disulfide] |  |  | abolish the autoubiquitination activity | submicromolar |  | submicromolar |  |  |  |  |  |  |  |
| C1CN(SSN2CCOCC2)CCO1 [Compound 4, 4,4′-dithiodimorpholine] |  |  |  |  |  |  |  | inactive | inactive |  |  |  |  |
| CCCCCCSSC(=S)N(CC)CC [Compound 5d, Hexyl diethylcarbamo(dithioperoxo)thioate] | completely abolished |  | abolish the autoubiquitination activity | submicromolar | 1 µM | submicromolar | marked reduction | inactive | active | lack ALDH-inhibitory activity |  |  |  |
| CCN(CC)C(=S)SSCCO [Compound 5f, 2-Hydroxyethyl diethylcarbamo(dithioperoxo)thioate] |  |  | abolish the autoubiquitination activity | submicromolar |  | submicromolar |  | inactive | active | lack ALDH-inhibitory activity | 36.9 ± 3.15% | > 10 µM |  |
| [Cl-].[Cl-].[Zn+2] [Zinc chloride, zinc (II) chloride] |  |  |  |  |  |  |  |  |  |  |  |  | no effect |
